Assay results reported in ChEMBL document CHEMBL1145257, “Synthesis and antibacterial activity of hydrolytically stable (-)-epicatechin gallate analogues for the modulation of beta-lactam resistance in Staphylococcus aureus” (2005).
Converted amounts (≈) assume the structure as drawn.

Tests used:
Format in all cases: functional
[1] = test system: Staphylococcus aureus; assay: Minimum inhibitory concentration against methicillin resistant Staphylococcus aureus strain EMRSA 16
Outline: (§1)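 Intrinsic activity by broth microdilution. Inoculum about 10⁴ cfu per well in Mueller-Hinton broth with 2% w/v NaCl, doubling dilutions of compound. MIC read after 24 h at 35 °C. S. aureus ATCC29213 served as standard strain.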

[2] = test system: Staphylococcus aureus; assay: Minimum inhibitory concentration against methicillin resistant Staphylococcus aureus strain EMRSA 15; outline: as §1
[3] = test system: Staphylococcus aureus; assay: Minimum inhibitory concentration against methicillin resistant Staphylococcus aureus strain BB 568; outline: as §1
[4] = test system: Staphylococcus aureus; assay: Minimum inhibitory concentration against methicillin resistant Staphylococcus aureus strain BB 568 in combination with oxacillin; Experiment 1
Outline: (§2)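 Oxacillin MIC measured with test compound held at a fixed 25 mg/L, using doubling dilutions of oxacillin. Broth microdilution with about 10⁴ cfu per well in Mueller-Hinton broth plus 2% w/v NaCl. MIC read after 24 h at 35 °C. S. aureus ATCC29213 served as standard. Two separate experiments reported.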

[5] = test system: Staphylococcus aureus; assay: Minimum inhibitory concentration against methicillin resistant Staphylococcus aureus strain EMRSA 15 in combination with oxacillin; outline: as §2
[6] = test system: Staphylococcus aureus; assay: Minimum inhibitory concentration against methicillin resistant Staphylococcus aureus strain EMRSA 16 in combination with oxacillin; outline: as §2
[7] = test system: Staphylococcus aureus; assay: Minimum inhibitory concentration against methicillin resistant Staphylococcus aureus strain BB 568 in combination with oxacillin; Experiment 2; outline: as §2
[8] = test system: Staphylococcus aureus; assay: Minimum inhibitory concentration against methicillin resistant Staphylococcus aureus strain EMRSA 16 in combination with oxacillin; Experiment 2; outline: as §2
[9] = test system: Staphylococcus aureus; assay: Minimum inhibitory concentration against methicillin resistant Staphylococcus aureus strain EMRSA 15 in combination with oxacillin; Experiment 1; outline: as §2
[10] = test system: Staphylococcus aureus; assay: Minimum inhibitory concentration against methicillin resistant Staphylococcus aureus strain BB 568 in combination with oxacillin; outline: as §2
[11] = test system: Staphylococcus aureus; assay: Minimum inhibitory concentration against methicillin resistant Staphylococcus aureus strain EMRSA 16 in combination with oxacillin; Experiment 1; outline: as §2
[12] = test system: Staphylococcus aureus; assay: Minimum inhibitory concentration against methicillin resistant Staphylococcus aureus strain EMRSA 15 in combination with oxacillin; Experiment 2; outline: as §2

Row | SMILES | MIC [1] [mg/L] | MIC [2] [mg/L] | MIC [3] [mg/L] | MIC [4] [mg/L] | MIC [5] [mg/L] | MIC [6] [mg/L] | MIC [7] [mg/L] | MIC [8] [mg/L] | MIC [9] [mg/L] | MIC [10] [mg/L] | MIC [11] [mg/L] | MIC [12] [mg/L]
1 | O=C(N[C@@H]1Cc2c(O)cc(O)cc2O[C@@H]1c1ccc(O)c(O)c1)c1cc(O)c(O)c(O)c1 | 128 (≈ 290 µM) | 256 (≈ 580 µM) | 256 (≈ 580 µM) | 4 | ≤ 0.5 | 1 | 8 |  |  |  |  | 
2 | Cc1onc(-c2ccccc2)c1C(=O)N[C@@H]1C(=O)N2[C@@H]1SC(C)(C)[C@@H]2C(=O)O [OXACILLIN] | 512 (≈ 1280 µM) | 32 (≈ 79.7 µM) | 256 (≈ 638 µM) |  |  |  |  |  |  |  |  | 
3 | O=C(N[C@H]1Cc2c(O)cc(O)cc2O[C@@H]1c1ccc(O)c(O)c1)c1cc(O)c(O)c(O)c1 | 128 (≈ 290 µM) | 256 (≈ 580 µM) | 256 (≈ 580 µM) |  |  |  |  | 512 | 2 | 64 | 256 | 4
